The text below walks through data of ChEMBL document CHEMBL5030518, “Phorbol Diesters and 12-Deoxy-16-hydroxyphorbol 13,16-Diesters Induce TGFα Release and Adult Mouse Neurogenesis” (2021).

The subject of test [1] is Brain. The test can be described thus: Induction of neurogenesis in CD-1 mouse brain assessed as increase in number of BrdU labeled proliferating cells at 5 uM, INH administered once daily for 3 days by confocal microscopic analysis. The class given is functional, tissue-based. Conditions: time 3.0 day. In short, it runs like this: (§1)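 Healthy 2-month-old male CD1 mice given intranasal solution daily for 3 days, 12 µL/day in saline vehicle (3 µL per delivery, alternating nostrils). BrdU 100 mg/kg i.p. on the last day. SVZ sections immunostained for BrdU and DCX. Positive cells counted blinded in every fifth section (6–8 per brain) at 20×. Values are per mm3; mean ± SEM, n = 6 per group.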
Background: Incorporation of labelled thymidine or its analogues reports DNA synthesis.

The test system of test [2] is Neural Progenitor Cell. The test can be described thus: Induction of cell proliferation in mouse SVZ-derived neural progenitor cells assessed as neurosphere formation at up to 5 uM measured after 72 hrs by phase contrast microscopic analysis. To be noted: dose microM <=5, time 72.0 hrs. The class given is functional, tissue-based. In outline: (§2)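 NPCs were isolated from the SVZ of postnatal day 7 CD1 mice and grown as floating neurospheres with bFGF. Increasing compound concentrations were added at seeding. After 72 h, neurosphere area was measured from phase-contrast images and expressed as % of bFGF-only control. Runs were in triplicate, at least […] independent times; mean ± SEM of nine measurements, two-tailed unpaired t-test.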

Test [3] in a line: Induction of TGFalpha release in serum-starved HEK293T cells coexpressing GFP fused mCherry assessed as reduction in mCherry/GFP ratio at 0.5 uM measured up to 180 mins by time-lapse microscopic analysis relative to control. The class given is functional, Homo sapiens, HEK-293T. Set-up: scale not given: the % may be the effect or the level left. Conditions: time min <=180. In outline: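 HEK293T transfected with mCherry-TGFα-GFP fusion (mCherry N-terminal, GFP C-terminal), left overnight, then serum-starved 30 min in serum-free FluoroBrite DMEM. Compound added at 0.5 µM; live time-lapse imaging over 180 min. Membrane mCherry/GFP ratio normalized to pre-stimulation average; mean normalized ratio, n = 40.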

Test [4] has as its system Brain. The test can be described thus: Induction of neurogenesis in CD-1 mouse brain assessed as increase in number of proliferative neuronal progenitors at 5 uM, INH administered once daily for 3 days by confocal microscopic analysis. The class given is functional, tissue-based. To be noted: time 3.0 day. In outline: as §1
In the next test the test system is HEK-293T. As to the kind of experiment: Induction of TGFalpha release in serum-starved HEK293T cells coexpressing GFP fused mCherry assessed as reduction in mCherry/GFP ratio at 0.5 uM measured up to 180 mins by time-lapse microscopic analysis. The class given is functional, cell-based. To be noted: Homo sapiens, time min <=180. In outline:
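HEK293T cells transfected with an mCherry-TGFα-GFP fusion (mCherry N-terminal, GFP C-terminal) and left overnight. Cells were then serum-starved 30 min in serum-free medium. Compounds were added at 0.5 μM and time-lapse imaging ran for 180 min. Membrane mCherry/GFP ratio was normalized to the pre-stimulation average, and the mean of n = 40 was reported.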

Test [5] has as its system Neural Progenitor Cell. The test can be described thus: Induction of cell proliferation in mouse SVZ-derived neural progenitor cells assessed as neurosphere formation at up to 0.5 uM measured after 72 hrs by phase contrast microscopic analysis. The class given is functional, tissue-based. Conditions: dose microM <=0.5, time 72.0 hrs. In outline:
as §2

Test [6] has as its system Brain. The test can be described thus: Induction of neurogenesis in CD-1 mouse brain assessed as increase in number of proliferative neuronal progenitors at 10 nM, INH administered once daily for 3 days by confocal microscopic analysis. To be noted: time 3.0 day. The class given is functional, tissue-based. In outline:
(§3)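 Male CD1 mice, 2 months old, received 12 μL/day intranasally for 3 days, given as 3 μL portions alternating nostrils with the neck extended. Vehicle was saline; treatment was randomized and coded. BrdU 100 mg/kg i.p. was given on the last day. BrdU and DCX in the SVZ were detected by immunohistochemistry in every fifth section (6–8 per brain) at 20×, with blinded counting. n = 6/group; t-test versus vehicle.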

The test system of test [7] is Brain. The test can be described thus: Induction of neurogenesis in CD-1 mouse brain assessed as increase in total neuronal progenitors double cortin cells at 10 nM, INH administered once daily for 3 days by confocal microscopic analysis. The class given is functional, tissue-based. To be noted: time 3.0 day. In outline: as §3
The test system of test [8] is Brain. The test can be described thus: Induction of neurogenesis in CD-1 mouse brain at 5 uM, INH administered once daily for 3 days by confocal microscopic analysis. The class given is functional, tissue-based. Conditions: time 3.0 day. In short, it runs like this:
as §3

Test [9] deals with Brain. As to the kind of experiment: Induction of neurogenesis in CD-1 mouse brain at 100 nM, INH administered once daily for 3 days by confocal microscopic analysis. Conditions: time 3.0 day. The class given is functional, tissue-based. In short, it runs like this:
as §3

Test [10] relates to Brain. The test can be described thus: Induction of neurogenesis in CD-1 mouse brain at 10 nM, INH administered once daily for 3 days by confocal microscopic analysis. To be noted: time 3.0 day. The class given is functional, tissue-based. In short, it runs like this: as §3
Test [11] relates to Brain. As to the kind of experiment: Induction of neurogenesis in CD-1 mouse brain assessed as increase in number of BrdU labeled proliferating cells at 10 nM, INH administered once daily for 3 days by confocal microscopic analysis. The class given is functional, tissue-based. To be noted: time 3.0 day. In outline: as §3

Active and inactive are the calls of the source. No cut-off for these calls is given here.

For the molecule `CC(=O)O[C@@H]1[C@@H](C)[C@@]2(O)[C@@H](C=C(CO)C[C@]3(O)C(=O)C(C)=C[C@@H]23)[C@@H]2C(C)(C)[C@]12OC(C)=O`, the outcome in the test on Brain [1], in the test with Neural Progenitor Cell [2] and in the test with Brain [4] was Active. In test [3], the Activity stood at 15%.
As to `CC1=C[C@H]2[C@@]3(O)[C@H](C)[C@@H](OC(=O)Cc4ccccc4)[C@]4(OC(=O)Cc5ccccc5)[C@H]([C@@H]3C=C(CO)C[C@]2(O)C1=O)C4(C)C`, the Activity in [3] is 25%.
For the molecule `CC1=C[C@H]2[C@@]3(O)[C@H](C)C[C@]4(OC(=O)Cc5ccccc5)[C@H]([C@@H]3C=C(CO)C[C@]2(O)C1=O)[C@@]4(C)COC(=O)C(C)C`, the outcome in the test on HEK-293T, in the test with Neural Progenitor Cell [2] and with Neural Progenitor Cell [5] was Active.
On to `CC1=C[C@H]2[C@@]3(O)[C@H](C)[C@@H](O)[C@]4(O)[C@H]([C@@H]3C=C(CO)C[C@]2(O)C1=O)C4(C)C`, for which, in the test on HEK-293T, the result was inactive.
With `CC1=C[C@H]2[C@@]3(O)[C@H](C)[C@@H](O)[C@]4(OC(=O)C(C)C)[C@H]([C@@H]3C=C(CO)C[C@]2(O)C1=O)C4(C)C`, the result in the test on HEK-293T and in the test with Neural Progenitor Cell [2] was inactive.
As for `CC1=C[C@H]2[C@@]3(O)[C@H](C)[C@@H](OC(=O)Cc4ccccc4)[C@]4(OC(=O)C(C)C)[C@H]([C@@H]3C=C(CO)C[C@]2(O)C1=O)C4(C)C`, the Activity in test [3] was determined as 25%.
The same measure, in the same setting: under `C/C=C(/C)C(=O)O[C@@H]1[C@@H](C)[C@@]2(O)[C@@H](C=C(CO)C[C@]3(O)C(=O)C(C)=C[C@@H]23)[C@@H]2C(C)(C)[C@]12OC(=O)C(C)C` stands 15%; under `CC1=C[C@H]2[C@@]3(O)[C@H](C)[C@@H](OC(=O)C(C)C)[C@]4(OC(=O)Cc5ccccc5)[C@H]([C@@H]3C=C(CO)C[C@]2(O)C1=O)C4(C)C`, 25%.
Turning to `CC1=C[C@H]2[C@@]3(O)[C@H](C)[C@@H](OC(=O)C(C)C)[C@]4(OC(=O)C(C)C)[C@H]([C@@H]3C=C(CO)C[C@]2(O)C1=O)C4(C)C`, the result in the test with Brain [6], in the test on Brain [7], in the test on Brain [10], with Neural Progenitor Cell [5] and with Brain [11] was Active. Besides, the outcome in the test with Brain [8] and in the test on Brain [9] was inactive.
